Compound activity deposited in PubChem BioAssay by The Scripps Research Institute Molecular Screening Center.
In the library only some 4.6% were active in any assay of this set; here they are far more common.
OX1R antag-1: antagonists of human orexin 1 receptor (OX1R) | O43613 | OX1R-expressing cells, FRET antagonist read-out | inhibition, % at 6.6 µM | actives 1.8% (n = 330,000) | AID 485270; in the data active means inhibition mostly above about 38%, no sharp cut-off; inactive means mostly below about 40%;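 further: 0% = agonist challenge alone and 100% = reference antagonist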
CHO parental Ca: counter-screen: ATP calcium response change in parental CHO cells; AID 463079; actives 0.63% (n = 330,000); parental CHO-K1, ATP-induced calcium, Fluo-8 fluorescence; inhibition, % at 5.6 µM;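 active means inhibition above that plate's mean sample inhibition plus 3 SD, cut at about 26% in these data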;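 further: 0% = ATP-challenged DMSO wells and 100% = DMSO wells without ATP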
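Assay system – parental CHO cells · Reagent – ATP stimulus · Detection – intracellular calcium via Fluo-8 no-wash fluorescent dye · Evaluation – percent inhibition of ATP-evoked calcium rise, normalized to controls · Controls – ATP wells versus no-ATP DMSO wells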
TAAR1 agonist: agonists of human TAAR1 | CHO RD-HGA16 TAAR1, Fluo-8 calcium fluorescence; vehicle wells 0%, saturating PEA agonist 100% | activation, % at 3 µM | actives 0.99% (n = 360,000);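 active means activation above the mean activation of all test compounds in the run plus 3 SD, cut at about 38% in these data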
Target sequence (Q96RJ0 whole entry, looked up): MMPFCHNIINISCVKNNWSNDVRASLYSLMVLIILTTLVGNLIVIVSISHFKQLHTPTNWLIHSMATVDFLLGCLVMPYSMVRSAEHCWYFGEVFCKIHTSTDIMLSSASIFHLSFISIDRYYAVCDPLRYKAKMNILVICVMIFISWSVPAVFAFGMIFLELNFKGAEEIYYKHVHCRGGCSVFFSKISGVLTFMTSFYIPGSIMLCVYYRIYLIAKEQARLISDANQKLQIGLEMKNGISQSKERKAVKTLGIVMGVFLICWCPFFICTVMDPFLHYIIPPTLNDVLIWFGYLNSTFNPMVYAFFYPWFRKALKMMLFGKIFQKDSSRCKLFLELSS
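System: CHO RD-HGA16 cells carrying human TAAR1 plus Gα16; Incubation: 17-24 h seeding, 75 min 37 °C dye, 30 min RT; Measured by: Fluo-8 fluorescence, 5 s baseline then 140 s kinetic read; Control set: DMSO and PEA EC100; Replication: single well for each compound.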
OX1R antag-2: blocks the human orexin 1 receptor | inhibition, % at 5 µM | actives 0.43% (n = 330,000) | AID 434989 | CHO/OX1R cells, Fluo-8 calcium fluorescence, orexin A;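 active means inhibition above its plate's threshold, mean inhibition of all tested compounds on the plate plus 3 SD, cut at about 37% in these data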;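 further: 0% = orexin A challenge wells and 100% = SB-334867-A antagonist wells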
TAAR1 antagonist: antagonists of human TAAR1; CHO RD-HGA16 TAAR1, Fluo-8 calcium fluorescence, antagonist; Q96RJ0; actives 1.5% (n = 360,000); inhibition, % at 3 µM;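 active means inhibition above a per-plate cutoff, the mean inhibition of test compounds on that plate plus 3 SD, cut at about 49% in these data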;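 further: 0% = DMSO plus EC80 beta-PEA response and 100% = DMSO alone without agonist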
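test system = CHO RD-HGA16 cells bearing hTAAR1 | replication = singlicate | controls = DMSO-only wells and EC80 β-PEA-stimulated wells | reagent = EC80 β-phenethylamine stimulus | read-out basis = percent inhibition of PEA-evoked calcium signal, max/basal emission ratio | schedule = seeding 17-24 h prior, 75-min 37 °C, 30-min RT dye loading | signal = kinetic Fluo-8 calcium fluorescence measurement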
GPR7 antagonist: antagonists of human GPR7 (neuropeptides B/W receptor 1); actives 1.1% (n = 290,000); P48145; inhibition, % at 4.4 µM; GPR7-expressing cells, fluorescence antagonist assay; in the data active means inhibition above about 16%, passing the limit was not always enough;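 further: cells stimulated with the agonist NPW; 0% = agonist with vehicle and 100% = vehicle without agonist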
Target sequence (P48145 whole entry, looked up): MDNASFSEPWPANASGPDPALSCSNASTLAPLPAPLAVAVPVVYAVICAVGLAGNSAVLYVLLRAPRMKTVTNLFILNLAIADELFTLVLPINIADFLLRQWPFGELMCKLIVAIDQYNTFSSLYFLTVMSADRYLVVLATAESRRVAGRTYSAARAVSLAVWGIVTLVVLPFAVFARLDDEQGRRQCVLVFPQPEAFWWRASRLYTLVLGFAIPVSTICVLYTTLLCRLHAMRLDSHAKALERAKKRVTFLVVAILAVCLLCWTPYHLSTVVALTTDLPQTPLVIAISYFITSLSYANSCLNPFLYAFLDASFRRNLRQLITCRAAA
GPR7 antag conf: confirmation of human GPR7 antagonists; shares compounds with GPR7 antagonist; GPR7-expressing cells, calcium fluorescence antagonist mode; inhibition, % at 4.4 µM; actives 52% (n = 2,400); AID 1952; in the data active means inhibition above about 24%;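 further: stimulated with the GPR7 agonist NPW; 0% = agonist plus vehicle and 100% = vehicle alone without agonist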
MCHR1 antagonist: antagonizes human MCHR1, a GPR7 antagonist counter-screen | shares compounds with GPR7 antagonist | inhibition, % at 4.4 µM | MCHR1-expressing cells, fluorescence antagonist assay | actives 62% (n = 2,400); in the data active means inhibition above about 22%;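 further: 0% = vehicle with agonist and 100% = vehicle without agonist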
Active calls of the source: *; · = not tested or not shown.

SMILES	OX1R antag-1	CHO parental Ca	TAAR1 agonist	OX1R antag-2	TAAR1 antagonist	GPR7 antagonist	GPR7 antag conf	MCHR1 antagonist
COc1ccc(S(=O)(=O)Nc2ccccc2N2CCOCC2)cc1[N+](=O)[O-]	27	-8	2	-21	5	-16	·	·
CCOC(=O)C1=CN(Cc2cccc(F)c2)S(=O)(=O)N(C)C1CCc1ccccc1 (configuration not stated)	18	-16	1	6	5	·	·	·
COc1ccc(CC(=O)N/N=C(\C)c2cccs2)cc1	13	-11	0	-20	7	31*	-6	4
COc1ccc(CCNC(=O)CCN2C(=O)c3cccc4cccc(c34)C2=O)cc1OC	7	-4	2	5	7	-14	·	·
CCc1c(C(=O)NCCc2ccc(OC)c(OC)c2)[nH]c(C)c1C(C)=O	5	-11	6	-15	5	-9	·	·
O=C(c1ccc(S(=O)(=O)Nc2ccccc2)cc1)N1CCCCCCC1	19	-16	33	-27	26	25*	19	17
CC(C)Cn1c(N)c(C(=O)CSc2nccn2C)c(=O)n(C)c1=O	10	-12	11	-26	14	·	·	·
C#CCOCCOCCOCCNc1nc(N2CCOCC2)nc(N2CCN(C(=O)CCCCCCCCCCNC(=O)[C@@H]([C@H](C)CC)n3cc(CCCCCN)nn3)CC2)n1	38	-21	10	-32	-2	·	·	·
O=C(Nc1ccc(OC(F)F)c(Cl)c1)Nc1ccc2c(c1)OCO2	44	37*	7	45*	38	26*	13	56*
CCC1CCCCN1S(=O)(=O)c1ccc(NC(=O)c2nc(S(C)(=O)=O)ncc2Cl)cc1 (configuration not stated)	53*	55*	6	53*	56*	74*	90*	101*
COc1cc(CN2CCCCC2C(=O)Nc2ccc(Oc3ccccc3)nc2)ccc1O (configuration not stated)	17	-10	4	-11	-14	0	·	·
Cc1cccc(CN2CCNC2=O)c1	9	-14	3	-2	6	21*	-3	-6
O=C(C(Cc1ccccc1)n1cccc1)N1CCN(Cc2ccccc2)CC1 (configuration not stated)	17	-15	·	-46	·	25*	21	12
COCCN(CCOC)C(=S)Nc1ccccc1	8	10	0	-10	16	0	·	·
NC(=O)NC(=O)COC(=O)[C@H](Cc1ccccc1)NC(=O)c1cccs1	8	1	5	-4	-26	-10	·	·
CC(=O)Nc1ccc(OCCOc2ccc(/C=C3\C(=N)N4N=C(C(C)C)SC4=NC3=O)cc2)cc1	14	-3	3	-4	-2	12	·	·
C/C(=N\NC(=O)Cc1ccc([N+](=O)[O-])cc1)c1cccnc1	·	·	1	·	-22	23*	0	16
CC(NC(=O)Cc1cccc(C(F)(F)F)c1)c1ccc(F)cc1 (configuration not stated)	11	-5	5	-19	5	27*	7	15
CCOC(=O)C1=CCN(S(=O)(=O)c2ccc(C)cc2)C1c1cccc(Br)c1 (configuration not stated)	·	·	0	·	1	·	·	·
CCOC(=O)c1c(-c2ccccc2)oc2ccc(OCC(O)CNCCN(C)C)cc12 (configuration not stated)	-1	5	3	-22	16	72*	60*	69*
O=C(N/N=C/c1ccccn1)c1ccc(Cl)cc1	22	0	6	-4	-21	-17	·	·
CC(=O)NCCSC(=O)c1ccc(F)cc1	16	4	1	3	-12	-3	·	·
CC(=C\c1ccccc1)/C=C1/SC(=S)N(CCCC(=O)O)C1=O	·	·	3	·	-16	39*	20	17
CCOc1ccc(S(=O)(=O)Nc2cc(OC)ccc2OC)cc1	6	8	6	-11	-14	23*	18	34*
CC(=O)NC(c1cccs1)c1cc(Cl)c2ccccc2c1O (configuration not stated)	19	-18	4	-10	2	·	·	·
SMILES	OX1R antag-1	CHO parental Ca	TAAR1 agonist	OX1R antag-2	TAAR1 antagonist	GPR7 antagonist	GPR7 antag conf	MCHR1 antagonist
CCCCN1C(=O)C(NC(C)=O)c2ccccc21 (configuration not stated)	12	1	6	-6	-17	26*	-15	20
O=C(COC(=O)c1ccc2c(c1)OCO2)Nc1ccccc1F	5	-3	2	1	-5	·	·	·
Cc1nnc(NC(=O)C2c3ccccc3Oc3ccccc32)s1	5	-9	18	-25	-19	-7	·	·
Cc1ccc(C(=O)OCC(=O)Nc2c(C)n(C)n(-c3ccccc3)c2=O)cc1[N+](=O)[O-]	16	-1	6	-16	-8	-4	·	·
CCOC(=O)C1(CC2CCCCO2)CCN(C2CCSCC2)CC1 (configuration not stated)	5	-11	8	-25	-1	25*	37*	23*
Oc1ccccc1OCC(O)c1ccccc1 (configuration not stated)	7	4	0	-10	-17	-8	·	·
CCn1c2ccccc2c2cc(NC(=O)COc3ccc(OC)cc3)ccc21	13	-14	13	-24	0	-7	·	·
Nc1ccccc1-c1nc2ccccc2c(=O)o1	15	-4	0	-2	-14	49*	8	18
COc1ccc(NC2CC(=O)N(C(C)C)C2=O)cc1 (configuration not stated)	-2	-18	0	-5	-6	24*	-2	9
COc1ccc(CC2(CO)CCN(C(C)Cc3ccc(Cl)cc3)CC2)cc1 (configuration not stated)	5	-15	14	-31	-6	21*	5	20
Cc1ccc(NCC(=O)Nc2cccc(F)c2)cc1S(=O)(=O)N1CCCCCC1	24	-11	2	-17	15	8	·	·
Cc1ccc(NC(Cc2cc(C)no2)c2ccccc2)cc1 (configuration not stated)	19	-15	21	-19	-7	40*	34*	12
CNC(=O)NC(=O)Cn1nc2n(c1=O)-c1ccccc1SC2	6	6	0	-12	-6	-14	·	·
CCOc1ccc(S(=O)(=O)N2CCN(Cc3ccccc3)CC2)cc1	2	2	11	-17	2	28*	20	28*
COc1ccc(NC(=O)COC(=O)c2c3c(nc4ccccc24)CCCC3)cc1Cl	75*	-2	9	14	67*	32*	35*	73*
COc1ccc(-n2c(O)c(/C=N/n3cnnc3)c3ccccc3c2=O)cc1	25	0	5	-13	6	-5	·	·
CCC(Sc1ccc2nnc(-c3ccc(F)cc3)n2n1)C(=O)O (configuration not stated)	15	-5	8	-7	12	0	·	·
COc1ccc(Nc2nnc(-c3ccc(C(N)=O)cc3)c3ccccc23)cc1	20	-12	1	-16	3	34*	5	15
